{
  "source": "ChEMBL document CHEMBL5053559",
  "about": "“Photoaffinity-Based Chemical Proteomics Reveals 7-Oxocallitrisic Acid Targets CPT1A to Trigger Lipogenesis Inhibition” (ACS Med Chem Lett, 2021)",
  "key": {"[1]": {"system": "AML12", "assay": "Cytotoxicity against mouse AML12 cells assessed as cell viability at 5 uM measured after 24 hrs by MTT assay", "assay_type": "cell-based", "conditions": "aml12, 24 h"}, "[2]": {"system": "AML12", "assay": "Cytotoxicity against mouse AML12 cells assessed as cell viability at 10 uM measured after 24 hrs by MTT assay", "assay_type": "cell-based", "conditions": "aml12, 24 h"}, "[3]": {"system": "AML12", "assay": "Activation of CPT1A in mouse AML12 cells assessed as inhibition of oleic acid-induced lipid accumulation using L-carnitine and palmitoyl CoA as substrates pretreated with ETO for 6 hrs followed by addition of compound at 40 uM measured after 48 hrs by […] reagent based enzymatic assay", "assay_type": "cell-based", "in_short": "(§1)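 Lysates of AML12 cells grown in medium with 0.15 mM oleic acid. Cells pretreated 6 h with ETO or with DMSO, then exposed to compound for 24 h (legend says 48 h). Lysis by sonication in 0.5 M Tris, 0.15 M KCl and protease inhibitors. Protein measured by Bradford. Activity expressed as nmol CoA-SH released per min per mg protein. Mean ± SEM, n = 3.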"}, "[4]": {"system": "AML12", "assay": "Activation of CPT1A in mouse AML12 cells assessed as inhibition of oleic acid-induced lipid accumulation using L-carnitine and palmitoyl CoA as substrates pretreated with ETO for 6 hrs followed by addition of compound at 20 uM measured after 48 hrs by […] reagent based enzymatic assay", "assay_type": "cell-based", "in_short": "as §1"}, "[5]": {"system": "AML12", "assay": "Activation of CPT1A in mouse AML12 cells assessed as inhibition of oleic acid-induced lipid accumulation using L-carnitine and palmitoyl CoA as substrates at 40 uM measured after 48 hrs by […] reagent based enzymatic assay relative to control", "assay_type": "cell-based", "conditions": "filed as activator", "in_short": "as §1"}, "[6]": {"system": "AML12", "assay": "Activation of CPT1A in mouse AML12 cells assessed as inhibition of oleic acid-induced lipid accumulation using L-carnitine and palmitoyl CoA as substrates at 20 uM measured after 48 hrs by […] reagent based assay relative to control", "assay_type": "cell-based", "conditions": "filed as activator", "in_short": "as §1"}, "[7]": {"system": "AML12", "assay": "Cytotoxicity against mouse AML12 cells assessed as cell viability at 40 uM measured after 24 hrs by MTT assay", "assay_type": "cell-based", "conditions": "aml12, 24 h"}, "[8]": {"system": "AML12", "assay": "Inhibition of oleic acid-induced lipid accumulation in mouse AML12 cells with siRNA-induced CPT1A knockdown at 40 uM measured after 24 hrs by Oil red O staining based microscopic assay", "assay_type": "functional, cell-based", "in_short": "(§2)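 AML12 cells either transfected with siRNA against CPT1A or pretreated with 20 μM etomoxir, with negative-control comparison. Cells then loaded with oleic acid and exposed to compound at 40 μM for 24 h. Lipid read by Oil Red O staining with image quantification. Mean ± SEM, n = 3.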"}, "[9]": {"system": "AML12", "assay": "Inhibition of oleic acid-induced lipid accumulation in mouse AML12 cells assessed as increased expression of CPT1A preincubated with ETO at 40 uM measured after 24 hrs by Oil red O staining based microscopic assay", "assay_type": "functional, cell-based", "in_short": "as §2"}, "[10]": {"system": "AML12", "assay": "Inhibition of oleic acid-induced lipid accumulation in mouse AML12 cells with Si-RNA-induced ACSL1 knockdown", "assay_type": "functional, cell-based"}, "[11]": {"system": "AML12", "assay": "Inhibition of oleic acid-induced lipid accumulation in mouse AML12 cells with Si-RNA-induced ECHS1 knockdown", "assay_type": "functional, cell-based"}, "[12]": {"system": "AML12", "assay": "Inhibition of oleic acid-induced lipid accumulation in mouse AML12 cells with Si-RNA-induced FADS3 knockdown", "assay_type": "functional, cell-based"}, "[13]": {"system": "AML12", "assay": "Cytotoxicity against mouse AML12 cells assessed as cell viability at 20 uM measured after 24 hrs by MTT assay", "assay_type": "cell-based", "conditions": "aml12, 24 h"}, "[14]": {"system": "AML12", "assay": "Inhibition of oleic acid-induced lipid accumulation in mouse AML12 cells at 20 uM preincubated with oleic acid for 24 hrs followed by addition of compounds and measured after 24 hrs by Oil red O staining based microscopic assay", "assay_type": "functional, cell-based", "in_short": "(§3)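 Normal mouse liver AML12 cells loaded with 0.15 mM oleic acid in BSA to induce lipid droplets, then given compound for 24 h. DMSO vehicle as control. Stained with Oil Red O and quantified by image analysis. Mean ± SEM, n = 3.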"}, "[15]": {"system": "AML12", "assay": "Inhibition of oleic acid-induced lipid accumulation in mouse AML12 cells at 40 uM preincubated with oleic acid for 24 hrs followed by addition of compounds and measured after 24 hrs by Oil red O staining based microscopic assay", "assay_type": "functional, cell-based", "in_short": "as §3"}},
  "note": "Calls of active or inactive are those of the source. The rule behind the calls is not given here.",
  "data": [
    {"smiles": "CC(C)c1ccc2c(c1)C(=O)C[C@H]1[C@](C)(C(=O)O)CCC[C@]21C", "values": [
      {"measurement": "Activity", "setting": "[1]", "result": "Non-Toxic"},
      {"measurement": "Activity", "setting": "[2]", "result": "Non-Toxic"},
      {"measurement": "Activity", "setting": "[3]", "result": "inactive"},
      {"measurement": "Activity", "setting": "[4]", "result": "inactive"},
      {"measurement": "fold change (FC)", "setting": "[5]", "result": 1.6},
      {"measurement": "fold change (FC)", "setting": "[6]", "result": 1.5},
      {"measurement": "Activity", "setting": "[7]", "result": "Non-Toxic"},
      {"measurement": "inhibition", "setting": "[8]", "result": "inactive"},
      {"measurement": "inhibition", "setting": "[9]", "result": "inactive"},
      {"measurement": "inhibition", "setting": "[10]", "result": "Active"},
      {"measurement": "inhibition", "setting": "[11]", "result": "Active"},
      {"measurement": "inhibition", "setting": "[12]", "result": "Active"},
      {"measurement": "Activity", "setting": "[13]", "result": "Non-Toxic"},
      {"measurement": "inhibition", "setting": "[14]", "result": "Active"},
      {"measurement": "inhibition", "setting": "[15]", "result": "Active"}
    ]}
  ]
}
